The list is not random: actives were taken first. Their share in the collection is about 1.2%.
PfG6PD inh: PfG6PD (Plasmodium falciparum) enzyme inhibition; PfGluPho enzyme, NADPH resazurin-diaphorase fluorescence; 0.78% of 350,000 active; AID 504690; inhibition, % at 20 µM;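 active = inhibition reaching at least a set limit at 20 µM in the primary screen, cut at about 59% in these data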;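 also: 0% = DMSO wells with substrate and 100% = DMSO wells lacking glucose-6-phosphate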
HKDC1 inh: inhibitors of human hexokinase HKDC1; inhibition, % at 20 µM; 0.16% of 340,000 active; recombinant HKDC1, G6PDH/diaphorase resazurin coupled fluorescence;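 active = inhibition above about 35% when tested at 20 µM, limit read from the data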;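 also: plate controls were DMSO wells with enzyme for no effect and DMSO wells lacking enzyme for full effect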
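Assay system – recombinant HKDC1 (HK5) hexokinase enzyme, produced in-house · Input – HKDC1 at 5 µg/mL · Reagent – glucose plus 1 mM ATP as hexokinase substrates · Timing – 90 min reaction incubation at room temperature, dark · Measured by – G6PDH/diaphorase-coupled fluorescence, 1 mM NADP, 100 µM resazurin, 525/613 nm · Benchmarks – DMSO-enzyme wells negative, buffer-substituted wells positive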
Diaphorase inh: diaphorase inhibition or chemical oxidation counter-screen | diaphorase resazurin-to-resorufin fluorescence, NADH, 16 min; bacterial (C. kluyveri) enzyme, not human | 0.69% of 190,000 active | inhibition, % at 20 µM;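 active = primary screen inhibition at 20 µM above a set limit, cut at about 50% in these data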;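 also: plate controls were DMSO with full reaction for no effect and wells lacking NADH for full effect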
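Test system: bacterial diaphorase enzyme (C. kluyveri); Quantity: 0.14 U/mL diaphorase, enzyme working solution; Times: reaction incubation of 16 min at room temperature; Measured by: fluorescence of resorufin formed from resazurin, Ex 544/Em 590 nm; Benchmarks: positive control minus NADH, DMSO neutral control.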
G6PDH CS: L. mesenteroides G6PDH inhibition counter-screen. AID 1020. Purified L. mesenteroides G6PDH, diaphorase/resazurin coupled fluorescence, 45 min. 0.12% of 200,000 active. inhibition, % at 5 µM; in the data active = inhibition above about 50%
Starred values were filed as active, the others as inactive; . = no result given.

SMILES	PfG6PD inh	HKDC1 inh	Diaphorase inh	G6PDH CS
CC(C)N1CCc2c(sc(NC(=O)c3cc4cc([N+](=O)[O-])ccc4s3)c2C(N)=O)C1	18.0	24.3	66.9*	-4.4
O=C(NCC1CCCN1S(=O)(=O)c1cccs1)c1c(F)cccc1F (centres undefined)	3.7	-0.1	.	.
Cc1ccc(-n2sc3ccccc3c2=O)cc1S(=O)(=O)N1CCCCC1	127.0*	3.3	46.3	-12.5
COc1cccc(/C=N/Nc2ccc([N+](=O)[O-])cn2)c1O	-14.1	35.8*	.	.
CCCCN(C)C(=O)C1CCCN(S(=O)(=O)c2ccc3c(c2)CC(C)N3C(=O)C2CC2)C1 (centres undefined)	-14.6	0.3	.	.
Oc1ccc(CN2CCCCC2)c2cccnc12	17.1	-6.0	58.2*	50.4*
O=C(O)COc1ccccc1C(Nc1cccnc1)c1cc(Cl)c2cccnc2c1O (centres undefined)	0.7	7.6	60.7*	23.2
O=C1c2cccc3c([N+](=O)[O-])ccc(c23)C(=O)N1c1nccs1	60.0*	18.2	26.9	9.0
COc1ccc(N2CCN(C(=S)NCCc3ccccc3)CC2)cc1	-1.4	-3.2	.	.
O=C(CN1C(=O)c2ccccc2C1=O)Nc1ccccc1	-4.7	-5.6	.	.
Cc1ccccc1N=Cc1ccc[nH]1	-6.4	-2.8	.	.
O=C(OCc1nnc(-c2ccc([N+](=O)[O-])cc2)o1)c1ccc(F)c(S(=O)(=O)N2CCOCC2)c1	4.2	1.3	.	.
Cc1ccc(NC(=O)CN2C(=O)S/C(=C/c3ccc(O)c([N+](=O)[O-])c3)C2=O)cc1C	-6.1	15.6	92.2*	13.2
O=C(C[n+]1ccc(CCSc2ccc(F)cc2)cc1)c1ccccc1	70.2*	13.4	-17.7	-0.5
COc1cc(CN2CCNC(=O)C2CC(=O)O)cc(OC)c1 (centres undefined)	-6.8	-9.2	84.6*	-1.3
CCCCCCn1c(SCC(C)C)nc2c1c(=O)[nH]c(=O)n2C	-5.5	-3.9	7.3	11.4
Cc1cccc(/C=C2/Sc3ccc(C(=O)NCCN4CCCC4)cc3NC2=O)c1	56.7	3.4	.	.
Cc1cc(-c2ccco2)c(C#N)c2nc3ccccc3n12	9.3	4.5	71.5*	20.5
CCOC(=O)c1c(C)oc2c1c(C=NCCO)c(O)c1ccccc12	58.2	22.1	81.5*	56.9*
CC1(C)CC(NC(=O)c2ccccc2NS(=O)(=O)c2ccc(Br)cc2)CC(C)(C)N1	8.3	-2.9	.	.
CCCNC(=S)Nc1ccc2nc(-c3ccccn3)c(-c3ccccn3)nc2c1	36.2	7.7	52.2*	48.7
CCOc1ccc(NC(=O)CNc2cccc(S(=O)(=O)N3CCCCCC3)c2)cc1OCC	3.7	0.7	.	.
COc1ccc(NS(=O)(=O)c2ccc(C)c(NC(=O)c3ccc(C)c(S(=O)(=O)N4CCOCC4)c3)c2)cc1	15.3	12.5	50.4*	8.3
CSC[C@H]1CN(c2ccc(Br)cc2)C(=O)[C@@H]1CC(=O)Nc1ccccc1	-10.7	.	.	.
O=C(Nc1ccc2c(c1)OCCO2)c1cc2sccc2n1Cc1ccccc1	39.1	11.4	24.9	2.8
SMILES	PfG6PD inh	HKDC1 inh	Diaphorase inh	G6PDH CS
c1ccc2nc3c(nc2c1)c1ccccc1n3CCN1CCOCC1	33.2	-1.4	16.1	-20.5
CC1=C(C)/C(=N\OS(=O)(=O)c2ccc(C)cc2)C=CC1=O	107.6*	14.7	101.1*	31.6
CCOC(=O)N1CCN(Cc2nc3cc(NC(=O)c4ccco4)ccc3n2CC)CC1	-2.6	-10.4	.	.
CC1=C(C)/C(=N\OC(=O)/C=C/c2ccccc2)C=CC1=O	29.9	13.4	12.4	7.7
O=C1CS/C(=N\C(=O)N2c3ccccc3Sc3ccccc32)N1	-7.2	9.6	70.1*	7.8
Cc1ccc(O)c(N=Cc2cc(Cc3ccccc3)cc([N+](=O)[O-])c2O)c1	44.6	17.3	64.3*	32.2
O=C(CC(=O)N/N=C/c1ccc(Cl)cc1Cl)NCc1ccccc1	28.3	-3.8	4.8	6.4
COc1cc(NC(=S)N2CCC(C(N)=O)CC2)c(OC)cc1Cl	7.0	-0.9	54.8*	-2.1
Cc1ccc2cc(CCNC(=O)c3ccc(C)c([N+](=O)[O-])c3)c(=O)[nH]c2c1	-44.0	8.8	59.4*	-1.6
CCOC(=O)c1ccccc1NC(=O)c1ccc2nccnc2c1	1.2	-1.6	54.9*	2.5
CCCc1cc(-c2ccc3c(c2)COc2c4ccccc4nn2-3)on1	-10.2	-0.1	.	.
CC(=O)OCC1=C(C(=O)O)N2C(=O)[C@@H](NC(=O)Cc3ccccc3)[C@H]2SC1	0.9	3.1	.	.
S=C(NC1CCCC1)N1CCN(c2ccccn2)CC1	-6.3	15.1	7.6	-10.1
Clc1ccccc1N=Nc1ccccn1	90.6*	3.9	.	.
CCC1(C)Cc2c(sc3nnn(Cc4ccccc4Cl)c(=O)c23)CO1 (centres undefined)	20.5	-5.5	57.3*	3.7
Cc1[nH]c(=O)[nH]c(=O)c1NC(=O)c1ccccc1[N+](=O)[O-]	-1.3	.	.	.
CCCCn1c(C)cc2cc(O)ccc21	11.4	3.1	31.8	56.7*
CC1C(=O)N(Cc2cn(Cc3ccco3)nn2)CCS(=O)(=O)N1Cc1ccc(-c2ccncc2)cc1 (centres undefined)	2.8	.	.	.
Cc1ccc(C(=O)C(c2ccccc2)N2Cc3ccccc3C2=N)cc1 (centres undefined)	64.9*	1.4	8.6	6.9
Nc1cccc2cnccc12	29.3	4.8	54.1*	29.6
CC(=O)NC(c1cccs1)c1cc([N+](=O)[O-])c2cccnc2c1O (centres undefined)	22.0	10.3	44.0	61.2*
O=C1Nc2ccccc2C1Cc1ccccc1 (centres undefined)	29.8	-4.3	.	.
COc1ccc(C(=O)Nc2ccc(Cl)c(S(=O)(=O)Nc3ccccc3OC)c2)cc1	11.4	-3.5	12.2	-16.1
O=C(c1ccccc1)c1cc(Cl)ccc1N1C(=O)C=CC1=O	111.5*	-3.6	10.7	6.8
Nc1sc2c(c1C(=O)NC1CCS(=O)(=O)C1)CCCC2 (centres undefined)	61.8*	6.3	35.2	-10.9
O=C1c2ccccc2C(Nc2ccc(F)c(Cl)c2)N1Cc1ccco1 (centres undefined)	6.5	10.4	16.7	-10.0
CC1(C)Cc2c(C#N)c(N3CCCC3)nc(-c3ccco3)c2CO1	.	.	54.6*	0.1
COc1ccc(-c2noc(CSc3nc(N)cc(=O)[nH]3)n2)cc1	-2.3	0.0	.	.
Nc1c(C(=O)NCC2CCCO2)sc2nc3c(c(-c4ccco4)c12)CC/C3=C\c1ccco1 (centres undefined)	30.8	34.8	89.3*	8.9

Bioassay records as filed in PubChem.
